# Published values gathered from unrelated publications.
# Compare with care: the assays were run in different laboratories.
# Target: Uncharacterized serine/threonine-protein kinase SBK3 (SBK3, Homo sapiens, UniProt P0C264)
# Sequence (P0C264 1-359, as in one of the studies): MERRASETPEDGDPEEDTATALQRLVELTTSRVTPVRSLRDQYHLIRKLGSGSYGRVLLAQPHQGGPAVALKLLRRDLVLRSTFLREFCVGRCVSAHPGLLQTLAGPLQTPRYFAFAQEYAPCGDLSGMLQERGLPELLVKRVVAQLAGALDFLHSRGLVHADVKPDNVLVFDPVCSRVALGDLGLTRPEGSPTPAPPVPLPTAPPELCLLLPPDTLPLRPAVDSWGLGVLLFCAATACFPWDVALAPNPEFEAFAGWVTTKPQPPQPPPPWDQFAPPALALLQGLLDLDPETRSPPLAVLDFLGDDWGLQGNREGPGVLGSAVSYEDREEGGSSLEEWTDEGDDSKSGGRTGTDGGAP
SMILES,observed,technique,concentration,remaining binding
O=C(c1ccc(Nc2ncc(Cl)c(-c3cc4ccccc4s3)n2)cc1)N1CCC(N2CCCC2)CC1,binding,competition with immobilised ligand,1 µM,86%
CN(C)c1nccc(-c2cnn3ncccc23)n1,binding,,1 µM,100%
CCN1CCN(Cc2ccc(C(=O)Nc3ccc(C)c(Oc4ccc5c(c4)CC(=O)N5)c3)cc2C(F)(F)F)CC1,binding,competition with immobilised ligand,1 µM,100%
O=C(N[C@H]1CCCCC/C=C\C2C[C@@]2(C(=O)O)NC(=O)[C@@H]2C[C@@H](Oc3ccncc3)CN2C1=O)OC1CCCC1 (some centres unmarked),binding,competition with immobilised ligand,1 µM,79%
CN(CCCC(F)(F)F)c1nccc(-c2cnn3ncccc23)n1,binding,,1 µM,42%
CS(=O)(=O)c1cc(C2(NC(=O)c3cncc4c3cnn4-c3ccc(F)cc3)CC2)ccn1,cell-free assay,competition with immobilised ligand,1 µM,100%
c1cnn2ncc(-c3ccnc(N4CCC45COC5)n3)c2c1,binding,,1 µM,71%
C=CC(=O)N1CCC(C(=O)NCC(=O)N2CCN(c3nc(-c4cnc(N)nc4C(F)F)nc(N4CCOCC4)n3)CC2)CC1,binding,competition with immobilised ligand,1 µM,87%
N[C@H]1CCN(c2nccc(-c3cnn4ncccc34)n2)C1,binding,,1 µM,100%
O=S(=O)(NC1CCC(c2cc(F)ccc2F)(S(=O)(=O)c2ccc(Cl)cc2)CC1)C(F)(F)F (centres unmarked),cell-free assay,competition with immobilised ligand,1 µM,93%
O=C(NCCCN1CCOCC1)c1ccc(Nc2ncc(Cl)c(-c3ccc(Cl)s3)n2)cc1,binding,competition with immobilised ligand,1 µM,79%
CN(C)C(=O)Cn1cc(-c2nc([C@@](C)(c3ccc(-c4cnc(N)nc4)cc3)C3CC3)no2)cn1,cell-free assay,competition with immobilised ligand,1 µM,71%
FC(F)(F)Oc1cccc(-c2cnc3ccc(-c4ccncc4)nn23)c1,binding,competition with immobilised ligand,5 µM,100%
O=C(Nc1c[nH]nc1C(=O)NC1CCNCC1)c1cc(F)cc(F)c1,binding,competition with immobilised ligand,1 µM,100%
C[C@@H]1CCN(c2nccc(-c3cnn4ncccc34)n2)C1,binding,,1 µM,99%
O=C(Nc1ccc(Oc2ccc(F)cc2)cc1)N1CCc2ncccc2[C@H]1c1ccc(F)cc1,cell-free assay,competition with immobilised ligand,1 µM,70%
CNC(=O)[C@@H]1CC[C@@H](n2c(-c3ccc4cnccc4c3)nc3ccc(C(=O)NCc4cccc(C(N)=O)c4)cc32)C1,binding,competition with immobilised ligand,1 µM,87%
COc1ccc2c(c1)O[C@H](c1ccc(OC)c(OC)c1)C[C@@H]2NC(=O)C1(c2ccc3c(c2)OC(F)(F)O3)CC1,cell-free assay,competition with immobilised ligand,1 µM,100%
O=C(NCCCN1CCOCC1)c1ccc(Nc2nccc(-c3cc4ccccc4s3)n2)cc1,binding,competition with immobilised ligand,1 µM,91%
COc1cnc(Nc2cccc(S(N)(=O)=O)c2)nc1N1CCN(c2ccccc2)C(=O)C1,binding,competition with immobilised ligand,1 µM,64%
